High-throughput results (PubChem BioAssay)
HNF4A DNA FP – change in binding of human HNF4 alpha to DNA | activity change, % at 10 µM | HNF4a-FITC DNA binding, fluorescence polarization, 1 h | P41235 | hit rate 0.3% among 360,000; in the data active = activity change above about 30%, passing the limit was not always enough
CSN inh – CSN deneddylation inhibition. Q92905. Purified CSN, SCF-Nedd8-OG deneddylation, fluorescence polarization. inhibition, % at 12.5 µM. hit rate 0.38% among 360,000. AID 651999;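 active = pattern-corrected inhibition above about 35%, with an unprinted fluorescence ratio check between 0.5 and 1.5, limit read from the data, passing the limit was not always enough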
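Assay system: Purified human Csn5 enzyme expressed in HEK293T cells | Amount: Enzyme 0.24 nM | Measured by: Fluorescence polarization readout | Medium: Tris/NaCl/DTT buffer, pH 7.5 | Compound dosing: One concentration, 12.5 µM, 0.25% DMSO | Times: 90 min incubation of compound, enzyme and substrate at room temperature | Control set: no-enzyme wells high, enzyme-with-substrate wells low | Read-out: % inhibition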
PREPL inh – human PREPL enzyme inhibition | hit rate 0.68% among 320,000 | AID 2751 | recombinant PREPL, fluorescence polarization activity-based probe | inhibition, % at 5.96 µM | Q4J6C6; in the data active = inhibition above about 43%
TbMetRS inhib – blocks T. brucei methionyl-tRNA synthetase activity; purified T. brucei MetRS, ATP depletion, Kinase-Glo luminescence; inhibition, % at 11.9 µM; hit rate 0.4% among 360,000;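 active = inhibition above a per-plate cutoff of the control wells' mean inhibition plus 3 SD, cut at about 5.5% in these data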
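Material: parasite MetRS enzyme / Replication: singlicate, one well per compound / Signal: luminescence of leftover ATP / Schedule: 2 h aminoacylation at 25 °C after 15 min preincubation / Medium: HEPES-MgCl2-KCl buffer plus DTT, spermine, BSA, pyrophosphatase / Doses: 11.9 µM single point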
Rpn11 inh – blocks the human proteasome subunit Rpn11; O00487; human 26S proteasome, Ub4-pepOG fluorescence polarization; 20S core pre-blocked with epoxomicin; inhibition, % at 20 µM; hit rate 0.59% among 360,000; AID 588493;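 active = inhibition at 20 µM, scaled to each plate's controls, above about 33%, limit read from the data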
Neddylation inh – blocks human cullin neddylation; inhibition, % at 25 µM; P61081+Q13564; TR-FRET cullin neddylation, biochemical; hit rate 0.58% among 360,000; in the data active = inhibition above about 36%
Target sequence (P61081 whole entry, looked up): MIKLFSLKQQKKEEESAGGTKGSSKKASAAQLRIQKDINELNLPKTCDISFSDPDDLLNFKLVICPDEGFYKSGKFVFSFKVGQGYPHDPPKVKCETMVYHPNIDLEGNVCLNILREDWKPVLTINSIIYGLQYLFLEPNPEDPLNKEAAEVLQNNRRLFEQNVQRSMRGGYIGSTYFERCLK
Target sequence (Q13564 whole entry, looked up): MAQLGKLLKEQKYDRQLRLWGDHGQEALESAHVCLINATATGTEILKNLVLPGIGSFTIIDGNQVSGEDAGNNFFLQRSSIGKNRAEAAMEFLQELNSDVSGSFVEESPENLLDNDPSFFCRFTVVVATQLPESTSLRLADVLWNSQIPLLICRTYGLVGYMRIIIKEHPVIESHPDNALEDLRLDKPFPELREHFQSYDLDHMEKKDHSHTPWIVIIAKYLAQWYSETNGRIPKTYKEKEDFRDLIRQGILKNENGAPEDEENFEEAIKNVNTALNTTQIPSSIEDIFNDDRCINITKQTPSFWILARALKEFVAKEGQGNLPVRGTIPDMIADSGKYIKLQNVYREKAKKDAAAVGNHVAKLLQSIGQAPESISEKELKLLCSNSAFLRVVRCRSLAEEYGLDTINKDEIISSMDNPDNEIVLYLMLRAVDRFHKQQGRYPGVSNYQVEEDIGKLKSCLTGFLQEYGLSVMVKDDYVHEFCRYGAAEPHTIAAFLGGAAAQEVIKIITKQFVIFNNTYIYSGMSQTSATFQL
Tb MetRS conf – Trypanosoma brucei MetRS inhibition confirmed; shares compounds with TbMetRS inhib; hit rate 93% among 1,400; T. brucei MetRS enzyme, luminescence (ATP depletion); inhibition, % at 11.9 µM; in the data active = inhibition above about 7%
Jurkat tox – counter-screen for T. brucei MetRS inhibitors: Jurkat cell cytotoxicity; shares compounds with TbMetRS inhib; Jurkat cells viability, ATP luminescence; inhibition, % at 8.3 µM; hit rate 12% among 1,400; in the data active = inhibition above about 15%
Tb MetRS inh FP – inhibits T. brucei methionyl tRNA synthetase in orthogonal FP test. purified T. brucei MetRS, fluorescence polarization. inhibition, % at 11.9 µM. AID 651607. hit rate 44% among 1,400. shares compounds with TbMetRS inhib; in the data active = inhibition above about 17%
Each line names hits and unclear results; the compound was inactive in the other large screens (follow-up assays come after a bar, where shown). In the library only some 2.4% were active in any assay of this set; here they are far more common.

CSC[C@H]1CN(c2ccccc2)C(=O)[C@@H]1CC(=O)Nc1ccc(Br)cc1	TbMetRS inhib 21 (no result: PREPL inh) | Tb MetRS conf 36 | Jurkat tox inactive | Tb MetRS inh FP inactive
CCO[C@@H]1OC(C(=O)NCc2nc3ccccc3[nH]2)=C[C@H](C(C)(C)C)[C@H]1CCCO	TbMetRS inhib 6.4 | Tb MetRS conf 33 | Jurkat tox 71 | Tb MetRS inh FP inactive
O=C(Nc1ccccc1)c1ccc(=O)n(Cc2cccc(Cl)c2)c1	TbMetRS inhib 43 | Tb MetRS conf 58 | Jurkat tox inactive | Tb MetRS inh FP 28
O=C(NCCCCCCNC(=O)c1ccccc1O)c1ccccc1O	TbMetRS inhib 6.7 | Tb MetRS conf 14 | Jurkat tox inactive | Tb MetRS inh FP inactive
COC(=O)c1ccccc1-n1c(C)nc(=O)c(-c2ccccc2)c1C	none (no result: PREPL inh)
COc1cc(O)c(C(CCN2CCCCC2)c2cc(OC)c(OC)c(OC)c2)c(OC)c1 (stereo unspecified)	none
CC(NC(=O)CN1C(=O)NC2(CCc3ccccc32)C1=O)c1ccc2c(c1)OCCO2 (stereo unspecified)	none
O=C1CCC(C(=O)OC(C(=O)c2c[nH]c3ccccc23)c2ccccc2)=NN1 (stereo unspecified)	TbMetRS inhib 9.9 | Tb MetRS conf 24 | Jurkat tox inactive | Tb MetRS inh FP inactive
O=C(OC(C(=O)c1c[nH]c2ccccc12)c1ccccc1)c1cnccn1 (stereo unspecified)	TbMetRS inhib 15 | Tb MetRS conf 27 | Jurkat tox inactive | Tb MetRS inh FP 17
CCO[C@H]1OC(C(=O)NCc2nc3ccccc3[nH]2)=C[C@@H](c2ccc(Br)cc2)[C@@H]1CCCO	TbMetRS inhib 38 | Tb MetRS conf 80 | Jurkat tox inactive | Tb MetRS inh FP 57
C[C@H](CO)N1C[C@H](C)[C@@H](CN(C)C(=O)NC2CCCCC2)Oc2c(NC(=O)c3ccncc3)cccc2C1=O	none
CCOC(=O)c1cccc(NC(=O)Cn2c(CC(=O)NC)nc3ccccc32)c1	TbMetRS inhib 79 | Tb MetRS conf 88 | Jurkat tox inactive | Tb MetRS inh FP 71
O=C(c1c[nH]c2ccccc12)C(Cl)c1ccccc1 (stereo unspecified)	TbMetRS inhib 25 | Tb MetRS conf 45 | Jurkat tox 45 | Tb MetRS inh FP 23
Clc1ccc(OCc2nnc3n2CCCCC3)c(Cl)c1	TbMetRS inhib 16 | Tb MetRS conf 36 | Jurkat tox inactive | Tb MetRS inh FP 18
NC(=S)NNc1cc(Cl)cc(Cl)c1	TbMetRS inhib 8.1 | Tb MetRS conf 18 | Jurkat tox inactive | Tb MetRS inh FP inactive
Nc1nc2nonc2nc1N1CCCCC1	TbMetRS inhib 7.1 | Tb MetRS conf 13 | Jurkat tox inactive | Tb MetRS inh FP inactive
Cn1c(COc2ccc(Cl)cc2Cl)nnc1SCC(=O)NCC1CCCO1 (stereo unspecified)	TbMetRS inhib 6.0 | Tb MetRS conf 17 | Jurkat tox inactive | Tb MetRS inh FP inactive
CCN(CC)C(=O)C1=C(C)N(Cc2ccc(OC)cc2)C(=O)C(CC(=O)NCC2CCCCC2)C1 (stereo unspecified)	none (no result: PREPL inh)
NNC(=O)CSc1nc(-c2ccccc2)cn1-c1ccccc1	TbMetRS inhib 7.2 | Tb MetRS conf inactive | Jurkat tox inactive | Tb MetRS inh FP inactive
O=C(CN1CCSC1=NCc1ccccc1)c1ccc(Cl)c(Cl)c1	TbMetRS inhib 61 | Tb MetRS conf 83 | Jurkat tox inactive | Tb MetRS inh FP 67
CSC[C@H]1CN(CCc2ccccc2)C(=O)[C@@H]1CC(=O)Nc1ccc(Br)cc1	TbMetRS inhib 15 (no result: PREPL inh) | Tb MetRS conf 37 | Jurkat tox inactive | Tb MetRS inh FP inactive
O=C(CCN1C(=O)/C(=C/c2ccc3c(c2)OCO3)SC1=S)Nc1ccc(C(=O)O)cc1	none
Cn1cnnc1SCC(=O)Nc1ccc(S(N)(=O)=O)cc1	none
Cc1[nH]c2ccc(F)cc2c(=O)c1SC(F)(F)C(F)C(F)(F)F (stereo unspecified)	TbMetRS inhib 13 | Tb MetRS conf 20 | Jurkat tox inactive | Tb MetRS inh FP inactive
Cc1ccc(SCC(=O)Nc2ccc(N3CCOCC3)cc2)cc1	none
CNC(=O)C[C@H]1C(=O)N(c2ccc(Br)cc2)C[C@@H]1C	none (no result: PREPL inh)
O=S(=O)(Cc1ccccc1)N1CCN(c2ncccn2)CC1	none
O=C(O)CCCCCn1c(SCC(=O)c2ccc(O)c(O)c2)nc2ccsc2c1=O	TbMetRS inhib 6.2 | Tb MetRS conf 14 | Jurkat tox inactive | Tb MetRS inh FP 36
CC1(Cc2ccc(Cl)s2)C(=O)Nc2c(Cl)ccc(Cl)c21 (stereo unspecified)	none (no result: PREPL inh)
O=C(CSc1nnc(Cc2ccc(Cl)cc2)o1)Nc1ccccc1	TbMetRS inhib 7.5 | Tb MetRS conf 14 | Jurkat tox inactive | Tb MetRS inh FP inactive
C[C@@H]1C=C(C(=O)NCc2nc3ccccc3[nH]2)O[C@H](OCc2ccc(CO)cc2)C1	TbMetRS inhib 69 | Tb MetRS conf 96 | Jurkat tox inactive | Tb MetRS inh FP 72
CNC(=S)NNC(=O)c1ccc(=O)n(Cc2cccc(C(F)(F)F)c2)c1	TbMetRS inhib 6.1 | Tb MetRS conf 13 | Jurkat tox inactive | Tb MetRS inh FP inactive
Cc1cccc(-c2ccc3c(c2)C2CC3CCN2)c1 (stereo unspecified)	none (no result: PREPL inh)
COc1ccc(CN2C(=O)C(CC(=O)NCc3cccc4ccccc34)CC(C(=O)N(C(C)C)C(C)C)=C2C)cc1 (stereo unspecified)	none (no result: PREPL inh)
C[C@@H]1O[C@@H](Oc2c(-c3ccc(O)c(O)c3)oc3cc(O)cc(O)c3c2=O)[C@H](O)[C@H](O)[C@H]1O	none
CCCCCCCCC1=NCCc2c1[nH]c1ccccc21	TbMetRS inhib 49 (not shown: Neddylation inh) | Tb MetRS conf 70 | Jurkat tox 33 | Tb MetRS inh FP 47
COc1ccc(-c2cccc(NC(=O)COc3ccc(Cl)cc3)c2)nn1	none
CC(C)(C)n1nnnc1C(c1ccccc1)N1CCN(c2c(Cl)cncc2Cl)CC1 (stereo unspecified)	none (no result: PREPL inh, Rpn11 inh)
CN1CCSc2ccc(C(=O)NCc3cccc(Br)c3)cc21	TbMetRS inhib 5.7 | Tb MetRS conf 11 | Jurkat tox inactive | Tb MetRS inh FP inactive
COc1cc(OC)cc(C(=O)NCC2CCCN(Cc3cccc(C(C)=O)c3)C2)c1 (stereo unspecified)	none
COC(=O)c1cc(-c2ccc(Cl)cc2)n[nH]1	none
COc1cccc(CNc2ncnc3cc(Cl)ccc23)c1	TbMetRS inhib 12 (no result: PREPL inh) | Tb MetRS conf 20 | Jurkat tox inactive | Tb MetRS inh FP inactive
CC(C)(C)n1nnnc1C(c1ccccc1)N1CCN(C(=O)c2ccco2)CC1 (stereo unspecified)	none (no result: PREPL inh, Rpn11 inh)
CCOc1ccc(C(=O)Nc2cccc(C(=O)O)c2)cc1Cl	none
O=C(NC1CCCCC1)c1cccc2c1C(=O)c1ccc(N3CCC(Cc4ccccc4)CC3)cc1S2(=O)=O	none
